From the RNAGym collection of RNA variant scans (doi:10.1126/science.aae0568)
Variants at the floor of the assay were thinned out.

B1: tRNA (parent)
chain: GUUCCGUUGGCGUAAUGGUAACGCGUCUCCCUCCUAAGGAGAAGACUGCGGGUUCGAGUCCCGUACGGAACG

Variants of: B1
Test: yeast fitness relative to wild type (ratio to wild type); higher = fitter; tRNA-Arg(CCU), competitive growth, 37 C, YPD
In short: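 Variants of the tRNA-Arg(CCU) gene were chemically synthesised with a 3% per-site mutation rate across 69 sites and placed at the native genomic locus in Saccharomyces cerevisiae. Six parallel replicates of the pooled strains were competed in YPD at 37°C for 24 hours, and gene amplicons from the start and end populations were read by 100-nucleotide paired-end sequencing. Darwinian fitness relative to wild type was derived from changes in genotype frequencies. Genotypes required ≥ 100 starting reads, and estimates < 0.5 were set to 0.5.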

C5U C22A C33G C55U and C5U C22U G48C C66U cannot be ordered by yeast fitness: no more than 0.5 for the first, no more than 0.5 for the second.

First: C5U G38C G39C A40G G44A C46G G52A
Second: C5U G48A A69C
The yeast fitness of the first is lower: no more than 0.5 for the first, 0.758 for the second.

Compared with C5U C11U U28G A40C, C5U G58A C61U A70G is lower in yeast fitness: 1.13 for the first, 0.797 for the second.

Compared with C5U C11U G25A A37G C60G, C5U U7A C30A G58C is higher in yeast fitness: no more than 0.5 for the first, 0.543 for the second.

C5U C61G G67U and C5U U7A C34U G56A G67A cannot be ordered by yeast fitness: no more than 0.5 for the first, no more than 0.5 for the second.

C5U G6C C11A C31G A36C and C5U U19C C24G C61A A70G cannot be ordered by yeast fitness: no more than 0.5 for the first, no more than 0.5 for the second.

C5U C27G U28A C30G C31U G67A and C5U G10C C27G U28C G39C C46G A65G cannot be ordered by yeast fitness: no more than 0.5 for the first, no more than 0.5 for the second.

First: C5U G17C A21U A40G U47G G48C
Second: C5U G50C A70U
The yeast fitness of the first is lower: no more than 0.5 for the first, 0.575 for the second.

C5U U8C A20G C30A G68U and C5U C11U C29U C30G A70C cannot be ordered by yeast fitness: no more than 0.5 for the first, no more than 0.5 for the second.

Going from C5U G50A C66U to C5U G50A C66A, the yeast fitness falls from 0.637 to no more than 0.5.

First: C5U C24A
Second: C5U C11U A57U
The yeast fitness of the first is higher: 0.597 for the first, 0.544 for the second.

C5U C34G A37U C49G G56A and C5U C24U A40C A45U cannot be ordered by yeast fitness: no more than 0.5 for the first, no more than 0.5 for the second.

First: C5U G18A A40U U47C G68A
Second: C5U C49A C66U
The yeast fitness of the first is higher: 0.617 for the first, 0.551 for the second.

Compared with C5U C24A G67C, C5U U13A C62U A65C is lower in yeast fitness: 0.547 for the first, no more than 0.5 for the second.

First: C5U C30G A57C
Second: C5U U19A G51C G58A
The yeast fitness of the first is higher: 0.715 for the first, no more than 0.5 for the second.

First: C5U G48A C55U
Second: C5U G12A C60G
The yeast fitness of the first is higher: 0.558 for the first, no more than 0.5 for the second.

Going from C5U G18A to C5U C34G U35C, the yeast fitness falls from 0.76 to 0.533.

Compared with C5U U19C C29U A42C A57G, C5U C22U A37C C55A is higher in yeast fitness: no more than 0.5 for the first, 0.538 for the second.

Going from C5U U8C C30G C31G A65C to C5U G9A, the yeast fitness rises from no more than 0.5 to 0.972.

First: C5U C29U A43G
Second: C5U U19C U26A C62A
The yeast fitness of the first is higher: 0.632 for the first, no more than 0.5 for the second.

C5U G17U C29G C31G A36U A37C A69C and C5U U8C C27U G48A C62A C66U cannot be ordered by yeast fitness: no more than 0.5 for the first, no more than 0.5 for the second.

Compared with C5U C34A G56A, C5U C49G A69U is higher in yeast fitness: no more than 0.5 for the first, 0.629 for the second.

Going from C5U U16G A43G G67C to C5U U8C G41C, the yeast fitness rises from no more than 0.5 to 0.542.

C5U C31U C34U and C5U C22U U35A A37U G67A cannot be ordered by yeast fitness: no more than 0.5 for the first, no more than 0.5 for the second.

Compared with C5U U7G C30U G51C C61A, C5U U13C is higher in yeast fitness: no more than 0.5 for the first, 0.911 for the second.

Going from C5U U13A to C5U U7G A14G C30A A65C, the yeast fitness falls from 0.842 to 0.704.

Going from C5U U19C G52A to C5U C22G C29A C61A, the yeast fitness falls from 0.625 to no more than 0.5.

C5U C33G C61A C66U and C5U C29U C34G cannot be ordered by yeast fitness: no more than 0.5 for the first, no more than 0.5 for the second.

Going from C5U U13A C27G A57C G67A A69U to C5U G17A A40U A42C C49A, the yeast fitness rises from no more than 0.5 to 0.684.

Compared with C5U C11U C29A A40C A45C C61G, C5U C62U is higher in yeast fitness: 0.612 for the first, 1.03 for the second.

C5U C30G A69C A70G and C5U U16C C31A G67C cannot be ordered by yeast fitness: no more than 0.5 for the first, no more than 0.5 for the second.

First: C5U G10A U16A A65G
Second: C5U C22U A57U
The yeast fitness of the first is lower: no more than 0.5 for the first, 0.574 for the second.

Compared with C5U C22U C33U G68C A69U, C5U G23A G25C is higher in yeast fitness: no more than 0.5 for the first, 0.65 for the second.

C5U G18A A40U U47C U53C G68A and C5U U19C G56C U59A A65G cannot be ordered by yeast fitness: no more than 0.5 for the first, no more than 0.5 for the second.

Going from C5U C34A G38C to C5U U13A C24U A45C, the yeast fitness rises from no more than 0.5 to 0.671.

Compared with C5U G50A G63A, C5U G51A G56A A65C is lower in yeast fitness: 0.608 for the first, no more than 0.5 for the second.

Going from C5U C33U C34U G58C G63A to C5U G18A C30A G58A G68U, the yeast fitness rises from no more than 0.5 to 0.581.

Compared with C5U U7C C24G C27A, C5U G12A is higher in yeast fitness: no more than 0.5 for the first, 0.959 for the second.

Compared with C5U G12C, C5U C22G C29G C60A G67A is lower in yeast fitness: 0.818 for the first, no more than 0.5 for the second.

First: C5U C22G C24G C31U
Second: C5U G52A
The yeast fitness of the first is lower: 0.552 for the first, 0.697 for the second.

Compared with C5U G25A C49A A69U, C5U C11U C34A is higher in yeast fitness: no more than 0.5 for the first, 0.558 for the second.

Compared with C5U C22A C29U G51C, C5U G18C C22U G50A is higher in yeast fitness: no more than 0.5 for the first, 0.572 for the second.

Going from C5U C11U G67C to C5U G9A C22U, the yeast fitness falls from 0.659 to 0.593.

Going from C5U C34A U53A to C5U U16A C33U C49A, the yeast fitness falls from 0.562 to no more than 0.5.

Compared with C5U C24U A36G C46A, C5U G12C G44C is lower in yeast fitness: 0.92 for the first, 0.53 for the second.

Compared with C5U G17A A40U A42C C49A C66A, C5U C22U C27U A42G C55A C60A is lower in yeast fitness: 0.593 for the first, no more than 0.5 for the second.

Going from C5U C31G U59C to C5U C27U A36G, the yeast fitness falls from 0.913 to 0.75.

C5U C27G U47C A70U and C5U U13C C24G U26C A37G G38U U54G C61G cannot be ordered by yeast fitness: no more than 0.5 for the first, no more than 0.5 for the second.

First: C5U C61A G67A
Second: C5U C30A C33G A42C C60A C66A A69C
The yeast fitness of the first is higher: 0.576 for the first, no more than 0.5 for the second.

Compared with C5U U19G A37G C66U A69U, C5U C55U is higher in yeast fitness: 0.547 for the first, 0.864 for the second.

Going from C5U C24U A69C to C5U C49A, the yeast fitness rises from 0.777 to 0.78.

Compared with C5U C49U, C5U C22G A40G is lower in yeast fitness: 0.953 for the first, 0.741 for the second.

Going from C5U C33U U54C G58A to C5U U7G C30A A65C, the yeast fitness rises from 0.703 to 1.07.

Compared with C5U G48A C55U C66U, C5U G12A A69C is higher in yeast fitness: 0.521 for the first, 0.724 for the second.

Compared with C5U U7C U26C U28C C29G C34A, C5U C46U C60G is lower in yeast fitness: 0.659 for the first, no more than 0.5 for the second.

Going from C5U C27A A42U C49G C60A to C5U G12A A40U G44U A45G C60A, the yeast fitness falls from 0.817 to no more than 0.5.

First: C5U C29G C31G A36U A37C A57C G68C
Second: C5U G41A
The yeast fitness of the first is lower: no more than 0.5 for the first, 0.906 for the second.

Compared with C5U G44C C61U, C5U C46U C55A G56C is lower in yeast fitness: 0.702 for the first, no more than 0.5 for the second.

Compared with C5U C31G C33G C34U C49U G68A, C5U G25A U26A G56C A65C is lower in yeast fitness: 0.543 for the first, no more than 0.5 for the second.

Compared with C5U C46G A65G, C5U C31G G41A G52C C60U C62G C66G is lower in yeast fitness: 0.661 for the first, no more than 0.5 for the second.

C5U U19C U28A C66U G68A and C5U C22G C24G C31U C55A cannot be ordered by yeast fitness: no more than 0.5 for the first, no more than 0.5 for the second.

C5U U16A C34A A70G and C5U G18C U26G cannot be ordered by yeast fitness: no more than 0.5 for the first, no more than 0.5 for the second.

First: C5U C49U G56U
Second: C5U U7G A40G A57U
The yeast fitness of the first is higher: 0.538 for the first, no more than 0.5 for the second.

Going from C5U G9C G23A G50A A65U to C5U C62U A65C, the yeast fitness rises from no more than 0.5 to 0.739.

C5U C24G A40C A45U and C5U C22G C29A A45U A70C cannot be ordered by yeast fitness: no more than 0.5 for the first, no more than 0.5 for the second.

Compared with C5U U8A, C5U G38C G41C C60G is lower in yeast fitness: 0.632 for the first, no more than 0.5 for the second.

First: C5U C27G C34G
Second: C5U U13C C61U
The yeast fitness of the first is lower: no more than 0.5 for the first, 0.673 for the second.

Going from C5U U8A C61U to C5U G44A, the yeast fitness rises from 0.548 to 1.08.

Going from C5U G9A C22A C55G to C5U G39A G48A A57U, the yeast fitness rises from no more than 0.5 to 0.565.

Going from C5U C11U C24A C55A A65G to C5U C31U U47C, the yeast fitness rises from no more than 0.5 to 0.701.

C5U C31G A40G A45G C46G G48A C62U G63A and C5U U7C G68C cannot be ordered by yeast fitness: no more than 0.5 for the first, no more than 0.5 for the second.

Going from C5U U16A U47C to C5U U7C C24A C61U, the yeast fitness falls from 0.785 to no more than 0.5.

Going from C5U U7C A45C to C5U G18A A40U U47C, the yeast fitness falls from 0.74 to 0.501.

C5U U16G A65G C66U and C5U C22G C27G C29G C49U cannot be ordered by yeast fitness: no more than 0.5 for the first, no more than 0.5 for the second.

First: C5U C34G
Second: C5U C34U
The yeast fitness of the first is higher: 0.788 for the first, 0.746 for the second.

First: C5U G17A C60G G67A
Second: C5U C29G C30A G63A U64G A69C
The yeast fitness of the first is lower: no more than 0.5 for the first, 0.572 for the second.

C5U C31U G41A U64C and C5U C22G C24A A57C cannot be ordered by yeast fitness: no more than 0.5 for the first, no more than 0.5 for the second.

Going from C5U C29A A42G C61G to C5U C27U G41A, the yeast fitness rises from no more than 0.5 to 0.573.

Compared with C5U U7A A65C, C5U G41A C55G C66U is lower in yeast fitness: 0.64 for the first, no more than 0.5 for the second.

Going from C5U C22G C29G U32C to C5U C34A C55U, the yeast fitness rises from no more than 0.5 to 0.529.

C5U G10A A20G A36U A43C C61G and C5U G17A C60A cannot be ordered by yeast fitness: no more than 0.5 for the first, no more than 0.5 for the second.

First: C5U C34A C55G A69U
Second: C5U U26A G56C A65C
The yeast fitness of the first is lower: no more than 0.5 for the first, 0.53 for the second.

Going from C5U G56A A65U to C5U G9C A36G C60G A70G, the yeast fitness falls from 0.854 to no more than 0.5.

In the case of C5U U8G U28C A36G, the yeast fitness is reported as no more than 0.5.
